Activity calls are given as the source filed them.
Key:
Assay type in all cases: functional, organism-based
[1] = system: Bacillus subtilis; assay: Induction of DNA damage in Bacillus subtilis isolate 1S34 assessed as increase in yorB promoter activity at 30 ug after 14 to 18 hrs by beta-galactosidase reporter gene assay
Procedure, shortened: (§1)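 B. subtilis 1S34 β-galactosidase promoter reporters were grown in LB with spectinomycin (50 μg/mL) to stationary phase. Cells were set at 3 × 10^7 CFU/mL in LB soft agar (0.7%) containing X-Gal (150 μg/mL). Test compounds were spotted on the plates, with reference antibiotic discs as positive controls. Plates were incubated 14−18 h at 30 °C and read for promoter induction (blue colour).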

[2] = system: Bacillus subtilis; assay: Induction of cell envelope stress in Bacillus subtilis isolate 1S34 assessed as increase in ypuA promoter activity at 30 ug after 14 to 18 hrs by beta-galactosidase reporter gene assay; procedure, shortened: as §1
[3] = system: Bacillus subtilis; assay: Induction of RNA damage in Bacillus subtilis isolate 1S34 assessed as increase in helD promoter activity at 30 ug after 14 to 18 hrs by beta-galactosidase reporter gene assay; procedure, shortened: as §1
[4] = system: Bacillus subtilis; assay: Induction of translation arrest in Bacillus subtilis isolate 1S34 assessed as increase in bmrC promoter activity at 30 ug after 14 to 18 hrs by beta-galactosidase reporter gene assay
Procedure, shortened: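 The bmrC promoter reporter in B. subtilis 1S34 was embedded at 3 × 10^7 CFU/mL in Belitzky minimal medium soft agar containing X-Gal (150 μg/mL). Test compounds were spotted, with reference antibiotic discs as positive controls. Plates were incubated at 37 °C and read for promoter-driven β-galactosidase induction.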

[5] = system: Bacillus subtilis; assay: Induction of cell envelope stress in Bacillus subtilis isolate 1S34 assessed as increase in liaI promoter activity at 30 ug after 14 to 18 hrs by beta-galactosidase reporter gene assay; procedure, shortened: as §1

Measured: Activity

CN[C@H](CC(C)C)C(=O)N[C@H]1C(=O)N[C@@H](CC(N)=O)C(=O)N[C@H]2C(=O)N[C@H]3C(=O)N[C@H](C(=O)N[C@H](C(=O)O)c4cc(O)cc(O)c4-c4cc3ccc4O)[C@H](O)c3ccc(c(Cl)c3)Oc3cc2cc(c3O[C@@H]2O[C@H](CO)[C@@H](O)[C@H](O)[C@H]2O[C@H]2C[C@](C)(N)[C@H](O)[C@H](C)O2)Oc2ccc(cc2Cl)[C@H]1O
active: all assays above

CO[C@H]1/C=C/O[C@@]2(C)Oc3c(C)c(O)c4c(O)c(c(/C=N/N5CCN(C)CC5)c(O)c4c3C2=O)NC(=O)/C(C)=C\C=C\[C@H](C)[C@H](O)[C@@H](C)[C@@H](O)[C@@H](C)[C@H](OC(C)=O)[C@@H]1C
active: all assays above

From ChEMBL document CHEMBL4138145, “Cyclic Cystine-Bridged Peptides from the Marine Sponge Clathria basilana Induce Apoptosis in Tumor Cells and Depolarize the Bacterial Cytoplasmic Membrane” (J Nat Prod, 2017)
